Active and inactive are the calls of the source. No cut-off for these calls is given here.
Test system: Mycobacterium tuberculosis
Test: Antimycobacterial activity against drug-resistant Mycobacterium tuberculosis H37Rv at 2mg/mL by BACTEC assay
Type: functional, organism-based
Method in brief: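 Radiometric BACTEC 12B (7H12) vials with a growing inoculum of 2.5-5.0 × 10⁵ CFU/vial, two-fold compound dilutions, 37 °C. Growth index read daily in a BACTEC 460 until 1:100 inoculum controls reached GI 30. Percent inhibition = (GI test/GI control) × 100.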

CO[C@H]1/C=C/O[C@@]2(C)Oc3c(C)c(O)c4c(O)c(c(/C=N/N5CCN(C)CC5)c(O)c4c3C2=O)NC(=O)/C(C)=C\C=C\[C@H](C)[C@H](O)[C@@H](C)[C@@H](O)[C@@H](C)[C@H](OC(C)=O)[C@@H]1C [RIFAMPIN]
Activity: inactive
